In ChEMBL document CHEMBL4024762, “Discovery of N-(3-Carbamoyl-5,5,7,7-tetramethyl-5,7-dihydro-4H-thieno[2,3-c]pyran-2-yl)-lH-pyrazole-5-carboxamide (GLPG1837), a Novel Potentiator Which Can Open Class III Mutant Cystic Fibrosis Transmembrane Conductance Regulator (CFTR) Channels to a High Extent” (J Med Chem, 2018):
≈ marks a conversion by molar mass, not a printed value. Calls of active or inactive are those of the source. No cut-off for these calls is given here.

Legend:
[1] = tested on: Cystic fibrosis transmembrane conductance regulator (Homo sapiens), P13569 [F508del]; experiment: (§1) Potentiation of CFTR F508del mutant (unknown origin) expressed in human CFBE41o cells incubated for 10 mins in presence of forskolin measured for 7 secs by YFP halide assay; type: cell-based; set-up: concentration or dose not given beside the values
Method in brief: (§2)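 CFBE41o- cells (CF bronchial line) transduced by adenovirus with F508del CFTR and YFP (H148Q/I152L/F47L). Cells held 24 h at 27°C, then treated 10 min at room temperature with 10 µM forskolin plus potentiator. YFP fluorescence read for 7 s across addition of NaI buffer (137 mM NaI). Activity = 1-(F/F0).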

[2] = molecular target: Cystic fibrosis transmembrane conductance regulator (Homo sapiens, UniProt P13569, F508DEL); experiment: as §1; type: cell-based; method in brief: as §2
[3] = tested on: Cystic fibrosis transmembrane conductance regulator (Homo sapiens), P13569 [G551D]; experiment: (§3) Potentiation of CFTR G551D mutant (unknown origin) expressed in HEK293 cells incubated for 10 mins in presence of forskolin measured for 2 mins by YFP halide assay; type: cell-based; set-up: concentration or dose not given beside the values
Method in brief: (§4)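 HEK293 cells transfected with the mutant CFTR (G551D, G178R, S549N or R117H) and YFP (H148Q/I152L/F47L), seeded directly after transfection, then 24 h at 37°C. Treated 10 min at room temperature with 10 µM forskolin plus potentiator. Fluorescence read for 2 min across addition of NaI buffer (375 mM NaI). Activity = 1-(F/F0).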

[4] = molecular target: T1, Cystic fibrosis transmembrane conductance regulator (Homo sapiens, UniProt P13569, G551D); experiment: as §3; type: cell-based; method in brief: as §4
[5] = tested on: Cystic fibrosis transmembrane conductance regulator (Homo sapiens), P13569 [G551D]; experiment: Potentiation of CFTR G551D mutant in primary HBE cells assessed as increase in channel conductivity measured every 2 mins for 20 mins by TECC assay relative to ivacaftor; type: cell-based
[6] = molecular target: T1, Cystic fibrosis transmembrane conductance regulator; experiment: Potentiation of CFTR G551D mutant in primary HBE cells assessed as increase in channel conductivity measured every 2 mins for 20 mins by TECC assay; type: cell-based
Method in brief: (§5)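 TECC on primary epithelia bathed both sides in NaCl Ringer, pH 7.4, at 37°C. Apical amiloride 100 µM; forskolin 10 µM apical and basolateral. One compound concentration per transwell. EC50 derived from the increase in Ieq. Duplicate or triplicate, mean ± SEM; 10 µM CFTRinh-172 used for specificity.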

[7] = tested on: Cystic fibrosis transmembrane conductance regulator (Homo sapiens), P13569 [G178R]; experiment: Potentiation of CFTR G178R mutant (unknown origin) expressed in HEK293 cells incubated for 10 mins in presence of forskolin measured for 2 mins by YFP halide assay relative to ivacaftor; type: cell-based
[8] = tested on: Cystic fibrosis transmembrane conductance regulator (Homo sapiens), P13569 [S549N]; experiment: Potentiation of CFTR S549N mutant (unknown origin) expressed in HEK293 cells incubated for 10 mins in presence of forskolin measured for 2 mins by YFP halide assay relative to ivacaftor; type: cell-based
[9] = tested on: Cystic fibrosis transmembrane conductance regulator (Homo sapiens), P13569 [R117H]; experiment: Potentiation of CFTR R117H mutant (unknown origin) expressed in HEK293 cells incubated for 10 mins in presence of forskolin measured for 2 mins by YFP halide assay relative to ivacaftor; type: cell-based
[10] = Unbound intrinsic clearance in rat microsomes; type: ADME, Microsome
Method in brief: (§6)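 Intrinsic clearance in liver microsomes or hepatocytes, corrected for non-specific binding using fraction unbound in microsomes (Fu,mic) or in hepatocyte incubations (Fu,inc).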

[11] = Unbound intrinsic clearance in human microsomes; type: ADME, Microsome
[12] = Unbound intrinsic clearance in rat hepatocytes; type: ADME, cell-based, Hepatocyte; method in brief: as §6
[13] = Unbound intrinsic clearance in human hepatocytes; type: ADME, cell-based, Hepatocyte
Cytochrome P450 1A2 = molecular target: T2, Cytochrome P450 1A2 (Homo sapiens, UniProt P05177); experiment: Inhibition of CYP1A2 (unknown origin); type: ADME
T2 sequence (P05177 whole entry): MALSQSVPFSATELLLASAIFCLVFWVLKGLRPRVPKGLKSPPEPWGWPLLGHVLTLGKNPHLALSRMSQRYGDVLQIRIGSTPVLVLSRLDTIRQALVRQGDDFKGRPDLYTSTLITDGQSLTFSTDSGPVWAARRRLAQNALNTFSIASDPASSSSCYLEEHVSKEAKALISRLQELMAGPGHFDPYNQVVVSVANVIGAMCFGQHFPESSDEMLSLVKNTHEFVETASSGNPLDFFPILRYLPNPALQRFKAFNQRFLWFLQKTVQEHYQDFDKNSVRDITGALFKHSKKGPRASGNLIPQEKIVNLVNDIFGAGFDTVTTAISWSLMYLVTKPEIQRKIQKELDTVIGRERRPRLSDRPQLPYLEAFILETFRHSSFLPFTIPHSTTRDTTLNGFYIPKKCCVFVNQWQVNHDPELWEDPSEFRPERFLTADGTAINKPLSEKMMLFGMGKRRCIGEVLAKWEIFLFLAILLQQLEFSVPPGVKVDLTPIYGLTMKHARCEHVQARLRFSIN

Cytochrome P450 2C19 = Cytochrome P450 2C19 (Homo sapiens, UniProt P33261); experiment: Inhibition of CYP2C19 (unknown origin); type: ADME
Cytochrome P450 2C9 = Cytochrome P450 2C9 (Homo sapiens, UniProt P11712); experiment: Inhibition of CYP2C9 (unknown origin); type: ADME
Cytochrome P450 2D6 = Cytochrome P450 2D6 (Homo sapiens, UniProt P10635); experiment: Inhibition of CYP2D6 (unknown origin); type: ADME
Cytochrome P450 3A4 = Cytochrome P450 3A4 (Homo sapiens, UniProt P08684); experiment: Inhibition of CYP3A4 (unknown origin); type: ADME
[14] = molecular target: Voltage-gated inwardly rectifying potassium channel KCNH2 (Homo sapiens, UniProt Q12809); experiment: Inhibition of human ERG by manual patch clamp method
[15] = Thermodynamic solubility of the compound at pH 7.4; type: physicochemical; details: buffer, read-out: Therm_solubility
[16] = Thermodynamic solubility of the compound at pH 3; type: physicochemical; details: buffer, read-out: Therm_solubility
[17] = Permeability across apical to basolateral side in MDCK cells; type: ADME, cell-based, Canis lupus familiaris; details: dog, read-out: permeability
[18] = Efflux ratio of permeability in MDCK cells; type: ADME, cell-based, Canis lupus familiaris; details: dog
[19] = Cmax in rat at 5 mg/kg, po; type: ADME, organism-based; set-up: dose 5 mg/kg, route oral; details: in vivo
[20] = Clearance in rat at 1 mg/kg, iv; type: ADME, organism-based; details: in vivo
Method in brief: (§7)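 IV PK in rat and dog at 1 mg/kg. Cl, Cl,unb (L/h/kg), Vd (L/kg) and T1/2 (h) were derived from plasma levels.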

[21] = Clearance in dog at 1 mg/kg, iv; type: ADME, organism-based, Canis lupus familiaris; details: in vivo; method in brief: as §7
Rattus norvegicus = experiment: Unbound clearance in rat at 1 mg/kg, iv; type: ADME, organism-based; details: in vivo; method in brief: as §7
Canis familiaris = experiment: Unbound clearance in dog at 1 mg/kg, iv; type: ADME, organism-based, Canis lupus familiaris; details: in vivo; method in brief: as §7
[22] = Volume of distribution in rat at 1 mg/kg, iv; type: ADME, organism-based; details: in vivo; method in brief: as §7
[23] = Volume of distribution in dog at 1 mg/kg, iv; type: ADME, organism-based, Canis lupus familiaris; details: in vivo; method in brief: as §7
[24] = Half life in rat at 1 mg/kg, iv; type: ADME, organism-based; details: in vivo; method in brief: as §7
[25] = Half life in dog at 1 mg/kg, iv; type: ADME, organism-based, Canis lupus familiaris; details: in vivo; method in brief: as §7
[26] = Oral bioavailability in rat at 5 mg/kg; type: ADME, organism-based; details: in vivo
Method in brief: (§8)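 F% in rat and dog after a 5 mg/kg PO dose, referenced to the 1 mg/kg IV PK parameters.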

[27] = Oral bioavailability in dog at 5 mg/kg; type: ADME, organism-based, Canis lupus familiaris; details: in vivo; method in brief: as §8
[28] = Cmax in rat at 300 mg/kg, po; type: ADME, organism-based; set-up: dose 300 mg/kg, route oral; details: in vivo
[29] = AUC in rat at 5 mg/kg, po; type: ADME, organism-based; details: in vivo
[30] = AUC in rat at 300 mg/kg, po; type: ADME, organism-based; details: in vivo
Homo sapiens [31] = experiment: Toxicity in human up to 2000 mg administered as single dose
Homo sapiens [32] = experiment: Toxicity in human up to 800 mg, bid administered for 14 days; details: 336 h
[33] = tested on: Cystic fibrosis transmembrane conductance regulator (Homo sapiens), P13569 [F508del]; experiment: Potentiation of CFTR F508del mutant in primary HBE cells assessed as increase in channel conductivity measured every 2 mins for 20 mins by TECC assay; type: cell-based; method in brief: as §5
Homo sapiens [34] = species on record: Homo sapiens; experiment: Selectivity ratio of EC50 for CFTR G551D mutant (unknown origin) to EC50 for CFTR F508del mutant (unknown origin)

Sequence of Cystic fibrosis transmembrane conductance regulator (Homo sapiens), P13569 [G551D] (P13569 whole entry G551D): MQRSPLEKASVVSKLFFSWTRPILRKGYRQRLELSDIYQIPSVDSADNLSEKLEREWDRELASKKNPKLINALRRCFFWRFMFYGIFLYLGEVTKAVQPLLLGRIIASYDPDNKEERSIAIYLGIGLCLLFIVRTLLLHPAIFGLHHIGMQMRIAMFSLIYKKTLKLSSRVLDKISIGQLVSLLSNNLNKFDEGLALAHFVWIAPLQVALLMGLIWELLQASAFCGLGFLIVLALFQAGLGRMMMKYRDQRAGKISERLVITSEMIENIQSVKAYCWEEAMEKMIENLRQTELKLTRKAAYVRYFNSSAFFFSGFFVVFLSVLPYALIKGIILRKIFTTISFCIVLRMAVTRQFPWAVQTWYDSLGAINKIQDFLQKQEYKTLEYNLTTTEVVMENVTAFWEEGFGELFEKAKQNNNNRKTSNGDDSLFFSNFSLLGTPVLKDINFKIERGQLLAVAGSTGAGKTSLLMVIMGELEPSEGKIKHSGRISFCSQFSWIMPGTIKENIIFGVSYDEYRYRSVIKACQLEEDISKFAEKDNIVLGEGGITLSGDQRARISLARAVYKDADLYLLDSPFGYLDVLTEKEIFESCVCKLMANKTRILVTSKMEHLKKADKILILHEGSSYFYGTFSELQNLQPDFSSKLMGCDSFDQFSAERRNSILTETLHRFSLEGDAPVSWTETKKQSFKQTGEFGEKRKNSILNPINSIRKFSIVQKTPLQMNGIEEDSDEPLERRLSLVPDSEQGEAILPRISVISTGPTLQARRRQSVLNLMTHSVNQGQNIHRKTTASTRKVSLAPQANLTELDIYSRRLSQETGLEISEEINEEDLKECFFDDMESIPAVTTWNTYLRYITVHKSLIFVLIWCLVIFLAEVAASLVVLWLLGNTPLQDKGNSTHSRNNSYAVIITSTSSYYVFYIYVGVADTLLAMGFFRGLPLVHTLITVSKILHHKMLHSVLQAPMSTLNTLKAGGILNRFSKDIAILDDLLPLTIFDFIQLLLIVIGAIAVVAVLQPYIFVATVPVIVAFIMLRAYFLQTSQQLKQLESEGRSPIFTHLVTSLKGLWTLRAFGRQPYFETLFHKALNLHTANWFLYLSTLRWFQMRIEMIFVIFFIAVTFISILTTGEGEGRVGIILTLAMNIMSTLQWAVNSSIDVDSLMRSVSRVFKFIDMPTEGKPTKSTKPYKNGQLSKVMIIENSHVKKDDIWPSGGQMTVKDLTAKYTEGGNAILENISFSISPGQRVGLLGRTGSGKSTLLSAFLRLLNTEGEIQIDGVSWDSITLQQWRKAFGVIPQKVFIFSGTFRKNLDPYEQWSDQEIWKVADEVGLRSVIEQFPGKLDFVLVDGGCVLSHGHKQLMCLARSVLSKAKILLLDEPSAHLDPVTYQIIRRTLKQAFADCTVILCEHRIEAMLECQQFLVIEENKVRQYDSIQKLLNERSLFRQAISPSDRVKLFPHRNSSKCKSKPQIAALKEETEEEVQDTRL
T1 sequence (P13569 whole entry G551D): as above
Sequence of Cystic fibrosis transmembrane conductance regulator (Homo sapiens, UniProt P13569, F508DEL) (P13569 as listed by the source): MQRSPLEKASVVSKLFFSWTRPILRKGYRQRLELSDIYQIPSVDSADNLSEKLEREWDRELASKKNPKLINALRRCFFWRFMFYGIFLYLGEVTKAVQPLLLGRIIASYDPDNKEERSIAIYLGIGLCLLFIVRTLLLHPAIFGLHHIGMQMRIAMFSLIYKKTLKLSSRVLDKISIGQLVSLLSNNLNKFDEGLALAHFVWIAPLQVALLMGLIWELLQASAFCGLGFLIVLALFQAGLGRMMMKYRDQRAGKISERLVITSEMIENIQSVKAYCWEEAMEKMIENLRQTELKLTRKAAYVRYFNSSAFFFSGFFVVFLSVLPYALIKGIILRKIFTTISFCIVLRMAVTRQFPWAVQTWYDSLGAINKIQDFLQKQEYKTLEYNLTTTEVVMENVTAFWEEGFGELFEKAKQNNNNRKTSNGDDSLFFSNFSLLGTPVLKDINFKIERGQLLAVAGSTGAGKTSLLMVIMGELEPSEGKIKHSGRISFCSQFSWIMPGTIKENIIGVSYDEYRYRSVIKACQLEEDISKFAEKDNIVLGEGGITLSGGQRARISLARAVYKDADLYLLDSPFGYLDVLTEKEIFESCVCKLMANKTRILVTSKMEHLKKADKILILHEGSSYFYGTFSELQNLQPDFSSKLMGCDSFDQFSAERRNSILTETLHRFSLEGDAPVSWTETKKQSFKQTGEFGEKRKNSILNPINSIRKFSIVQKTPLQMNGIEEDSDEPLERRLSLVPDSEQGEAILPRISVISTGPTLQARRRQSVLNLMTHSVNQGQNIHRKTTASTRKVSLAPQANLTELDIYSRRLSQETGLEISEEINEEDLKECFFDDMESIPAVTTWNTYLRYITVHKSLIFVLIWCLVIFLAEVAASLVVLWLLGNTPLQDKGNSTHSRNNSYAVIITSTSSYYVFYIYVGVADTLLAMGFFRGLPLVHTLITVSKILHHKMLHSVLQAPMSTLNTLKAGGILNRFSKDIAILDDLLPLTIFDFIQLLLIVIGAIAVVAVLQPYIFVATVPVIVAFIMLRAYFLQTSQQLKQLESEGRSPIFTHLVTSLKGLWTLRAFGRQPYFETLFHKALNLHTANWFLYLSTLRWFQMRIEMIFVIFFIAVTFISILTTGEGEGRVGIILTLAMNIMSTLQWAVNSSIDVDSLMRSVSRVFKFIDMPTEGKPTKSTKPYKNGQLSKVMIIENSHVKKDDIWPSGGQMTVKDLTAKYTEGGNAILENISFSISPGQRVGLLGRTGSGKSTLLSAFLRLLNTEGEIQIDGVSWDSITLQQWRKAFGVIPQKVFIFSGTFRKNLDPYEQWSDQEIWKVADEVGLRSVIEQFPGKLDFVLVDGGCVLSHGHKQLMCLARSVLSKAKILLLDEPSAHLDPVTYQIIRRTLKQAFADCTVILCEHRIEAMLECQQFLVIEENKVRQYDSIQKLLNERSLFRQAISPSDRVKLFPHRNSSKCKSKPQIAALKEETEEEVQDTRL
Sequence of Cystic fibrosis transmembrane conductance regulator (Homo sapiens), P13569 [F508del] (P13569 as listed by the source): as above
Sequence of Cytochrome P450 2C19 (P33261 whole entry): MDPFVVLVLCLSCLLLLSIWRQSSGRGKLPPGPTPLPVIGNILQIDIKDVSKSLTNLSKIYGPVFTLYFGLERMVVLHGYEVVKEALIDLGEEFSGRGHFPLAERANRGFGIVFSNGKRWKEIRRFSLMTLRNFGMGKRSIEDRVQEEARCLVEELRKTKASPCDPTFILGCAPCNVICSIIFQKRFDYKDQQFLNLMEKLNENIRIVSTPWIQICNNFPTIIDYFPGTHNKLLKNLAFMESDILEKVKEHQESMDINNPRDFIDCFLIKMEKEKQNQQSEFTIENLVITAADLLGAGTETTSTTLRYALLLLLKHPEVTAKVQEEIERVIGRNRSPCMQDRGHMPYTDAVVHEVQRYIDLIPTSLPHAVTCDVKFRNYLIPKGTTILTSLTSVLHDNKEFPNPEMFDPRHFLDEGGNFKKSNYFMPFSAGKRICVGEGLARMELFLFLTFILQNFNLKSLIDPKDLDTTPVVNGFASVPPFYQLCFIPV
Sequence of Cytochrome P450 2C9 (P11712 whole entry): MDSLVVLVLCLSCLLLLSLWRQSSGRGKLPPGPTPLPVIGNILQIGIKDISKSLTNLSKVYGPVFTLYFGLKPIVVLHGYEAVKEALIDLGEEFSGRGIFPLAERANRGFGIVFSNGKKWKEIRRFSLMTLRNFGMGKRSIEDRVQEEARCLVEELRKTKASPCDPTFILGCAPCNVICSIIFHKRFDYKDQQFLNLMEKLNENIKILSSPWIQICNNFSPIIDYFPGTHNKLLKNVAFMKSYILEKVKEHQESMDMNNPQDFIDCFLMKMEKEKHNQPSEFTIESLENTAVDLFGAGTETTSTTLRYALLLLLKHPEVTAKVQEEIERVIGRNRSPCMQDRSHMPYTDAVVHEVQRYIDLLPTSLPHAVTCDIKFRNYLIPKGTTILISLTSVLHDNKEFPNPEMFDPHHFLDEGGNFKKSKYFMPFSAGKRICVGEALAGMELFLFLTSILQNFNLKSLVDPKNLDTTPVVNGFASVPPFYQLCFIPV
Sequence of Cytochrome P450 3A4 (P08684 whole entry): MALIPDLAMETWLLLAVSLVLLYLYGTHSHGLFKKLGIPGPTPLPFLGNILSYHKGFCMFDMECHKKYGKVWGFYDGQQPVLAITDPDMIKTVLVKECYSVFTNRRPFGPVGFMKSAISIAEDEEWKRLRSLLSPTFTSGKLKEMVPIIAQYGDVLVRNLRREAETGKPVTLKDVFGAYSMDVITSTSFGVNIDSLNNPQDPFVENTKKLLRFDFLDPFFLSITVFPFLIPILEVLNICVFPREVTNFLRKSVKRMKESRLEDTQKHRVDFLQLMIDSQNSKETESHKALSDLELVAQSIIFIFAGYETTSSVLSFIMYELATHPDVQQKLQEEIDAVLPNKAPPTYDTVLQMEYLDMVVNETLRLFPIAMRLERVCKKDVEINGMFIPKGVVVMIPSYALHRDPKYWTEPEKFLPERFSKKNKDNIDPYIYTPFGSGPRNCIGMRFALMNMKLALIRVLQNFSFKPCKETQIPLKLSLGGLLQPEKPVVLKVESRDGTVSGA
Sequence of Cystic fibrosis transmembrane conductance regulator (Homo sapiens), P13569 [S549N] (P13569 whole entry S549N): as the sequence (P13569 whole entry G551D) above, with S549N, D551G counted along it
Sequence of Cystic fibrosis transmembrane conductance regulator (Homo sapiens), P13569 [R117H] (P13569 whole entry R117H): as the sequence (P13569 whole entry G551D) above, with R117H, D551G counted along it
Sequence of Cystic fibrosis transmembrane conductance regulator (Homo sapiens), P13569 [G178R] (P13569 whole entry G178R): as the sequence (P13569 whole entry G551D) above, with G178R, D551G counted along it

## CC1(C)Cc2c(sc(NC(=O)c3ccn[nH]3)c2C(N)=O)C(C)(C)O1
[1]
  Activity: 105%
[2]
  EC50: 3 nM
[3]
  Activity: 103%
[4]
  EC50: 339 nM
[5]
  Activity: 200%
[6]
  EC50: 181 nM
[7]
  Efficacy: 158%
[8]
  Efficacy: 143%
[9]
  Efficacy: 119%
[10]
  CL free: 28.3 mL/min/kg
[11]
  CL free: 18.3 mL/min/kg
[12]
  CL free: 95 mL/min/kg
[13]
  CL free: 30 mL/min/kg
Cytochrome P450 1A2
  EC50: > 100000 nM
Cytochrome P450 2C19
  EC50: > 100000 nM
Cytochrome P450 2C9
  EC50: > 100000 nM
Cytochrome P450 2D6
  EC50: > 100000 nM
Cytochrome P450 3A4
  EC50: > 100000 nM
[14]
  EC50: > 33000 nM
[15]
  solubility thermodynamic: 8.6 µM (≈ 3 µg/mL)
[16]
  solubility thermodynamic: 11 µM (≈ 3.83 µg/mL)
[17]
  Papp A→B: 11 ×10⁻⁶ cm/s
[18]
  efflux ratio: 2.6
[19]
  Cmax: 331 ng/mL
[20]
  clearance: 32 mL/min/kg
[21]
  clearance: 5.33 mL/min/kg
Rattus norvegicus
  CL free: 400 mL/min/kg
Canis familiaris
  CL free: 107 mL/min/kg
[22]
  Vd: 4.8 L/kg
[23]
  Vd: 1.4 L/kg
[24]
  half-life: 1.84 h
[25]
  half-life: 3 h
[26]
  bioavailability: 67%
[27]
  bioavailability: > 100%
[28]
  Cmax: 4670 ng/mL
[29]
  AUC: 1540 ng·h/mL
[30]
  AUC: 68200 ng·h/mL
Homo sapiens [31]
  Activity: Non-Toxic
Homo sapiens [32]
  Activity: Non-Toxic
[33]
  Activity: Active

## Cc1ccc(C(=O)Nc2sc3c(c2C(N)=O)CCCC3)s1
[1]
  Activity: 72%
[2]
  EC50: 652 nM

## CC1(C)Cc2c(sc(NC(=O)Cc3ccn[nH]3)c2C(N)=O)C(C)(C)O1
[2]
  EC50: 136 nM

## CC1(C)Cc2c(sc(NC(=O)C(C)(C)O)c2C(N)=O)C(C)(C)O1
[2]
  EC50: 16 nM

## Cc1cc(C(=O)Nc2sc3c(c2C(N)=O)CC(C)(C)OC3(C)C)[nH]n1
[1]
  Activity: 81%
[2]
  EC50: 13 nM
[3]
  Activity: 73%

## Cc1ccc(C(=O)Nc2sc3c(c2C(N)=O)CCOC3)s1
[1]
  Activity: 74%
[2]
  EC50: 778 nM

## CC1(C)Cc2c(sc(NC(=O)c3ccccc3NS(C)(=O)=O)c2C(N)=O)C(C)(C)O1
[2]
  EC50: 147 nM

## CC1(C)Cc2c(sc(NC(=O)C(C)(C)CO)c2C(N)=O)C(C)(C)O1
[2]
  EC50: 75 nM

## CC1Cc2c(sc(NC(=O)c3ccccc3O)c2C(N)=O)C(C)O1 (stereo not given)
[1]
  Activity: 98%
[2]
  EC50: 4 nM
[3]
  Activity: 36%
[4]
  EC50: 236 nM

## CC1(C)Cc2c(sc(NC(=O)c3cn[nH]c3)c2C(N)=O)C(C)(C)O1
[2]
  EC50: 125 nM

## Cc1[nH]nc(C(=O)Nc2sc3c(c2C(N)=O)CC(C)(C)OC3(C)C)c1Cl
[2]
  EC50: 11 nM
[4]
  EC50: 199 nM

## CC1(C)Cc2c(sc(NC(=O)c3ccccc3O)c2C(N)=O)CO1
[1]
  Activity: 93%
[2]
  EC50: 13 nM
[3]
  Activity: 51%
[4]
  EC50: 490 nM

## NC(=O)c1c(NC(=O)c2ccccc2Cl)sc2c1CCCC2
[1]
  Activity: 71%
[2]
  EC50: 326 nM
[3]
  Activity: 18%
[4]
  EC50: > 10000 nM
[10]
  CL free: 1400 mL/min/kg

## Cc1cn[nH]c1C(=O)Nc1sc2c(c1C(N)=O)CC(C)(C)OC2(C)C
[1]
  Activity: 96%
[2]
  EC50: 2 nM
[3]
  Activity: 83%
[4]
  EC50: 123 nM

## CC(C)(C)CC(O)C(=O)Nc1sc2c(c1C(N)=O)CC(C)(C)OC2(C)C (stereo not given)
[1]
  Activity: 102%
[2]
  EC50: 0.54 nM
[3]
  Activity: 58%
Homo sapiens [34]
  Ratio EC50: 2000
